These results are taken from ChEMBL document CHEMBL1255379, “Evaluation of Etest method for determining isavuconazole MICs against Cryptococcus gattii and Cryptococcus neoformans” (2008).

The subject of experiment [1] is Cryptococcus gattii species complex. Nature of the experiment: Antimicrobial activity against Cryptococcus gattii by broth microdilution method. The class given is functional, Cryptococcus bacillisporus. The method, boiled down:
(§1)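 CLSI M27-A2 broth microdilution in RPMI 1640 with L-glutamine, no bicarbonate, MOPS-buffered to pH 7.0. Isavuconazole stock in DMSO; final concentrations 0.015 to 8 μg/ml. Inoculum 0.5 × 10³ to 2.5 × 10³ cells/ml from subcultured isolates. Incubated at 35°C. MIC read at 48 and 72 h as 50% reduction in turbidity versus drug-free control. Candida krusei ATCC 6258 and C. parapsilosis ATCC 22019 served as quality controls.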
Background: Broth dilution looks for growth in wells or tubes with falling amounts of substance.

The subject of experiment [2] is Cryptococcus neoformans. Nature of the experiment: Antimicrobial activity against Cryptococcus neoformans by Etest method. The class given is functional. The method, boiled down:
(§2)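 Isolates (clinical and environmental), maintained in sterile water or glycerol broth, subcultured at least twice on Sabouraud dextrose agar. Suspension adjusted to 0.5 McFarland and swabbed onto RPMI agar plates with 2% glucose; isavuconazole Etest strips applied. Incubated at 35°C, read at 48 and 72 h. MIC taken where prominent growth reduction meets the strip, raised to the next twofold level.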

Experiment [3] deals with Cryptococcus gattii species complex. Nature of the experiment: Antimicrobial activity against Cryptococcus gattii by Etest method. The class given is functional, Cryptococcus bacillisporus. Summed up:
as §2

The subject of experiment [4] is Cryptococcus neoformans. The experiment can be described thus: Antimicrobial activity against Cryptococcus neoformans by broth microdilution method. The class given is functional. The method, boiled down: as §1

SMILES strings stand for the structures. Converted amounts (≈) assume the structure as drawn. Some results are limits rather than exact numbers.

With `C[C@@H](c1nc(-c2ccc(C#N)cc2)cs1)[C@](O)(Cn1cncn1)c1cc(F)ccc1F` [ISAVUCONAZOLE], the MIC (in general, the smallest concentration in the dilution series that meets the test's criterion for growth inhibition) in experiment [1] is no more than 0.015 µg/mL; in experiment [2], 0.002 µg/mL (≈ 0.00457 µM); in experiment [3], 0.003 µg/mL (≈ 0.00686 µM); in experiment [4], no more than 0.015 µg/mL. In addition, the MIC50 (commonly an inhibitory concentration at the 50% level, which refers to growth in some studies and to a panel of isolates in others) was 0.03 µg/mL (≈ 0.0686 µM) in experiment [1], 0.023 µg/mL (≈ 0.0526 µM) in experiment [2], 0.032 µg/mL (≈ 0.0731 µM) in experiment [3] and no more than 0.015 µg/mL in experiment [4]. In addition, the MIC90 (in general, the lowest concentration that inhibits either 90% of growth or 90% of the strains tested, depending on the study) came to 0.06 µg/mL (≈ 0.137 µM) in experiment [1], 0.047 µg/mL (≈ 0.107 µM) in experiment [2], 0.125 µg/mL (≈ 0.286 µM) in experiment [3] and 0.06 µg/mL (≈ 0.137 µM) in experiment [4].
